Test results from paper PMC4378865 (Journal of biomolecular screening, 2014).

What was measured:
Jurkat cells = assay: Jurkat cell cytotoxicity counterscreen; type: cell-based
In short: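 Jurkat E6.1 suspension cells grown in RPMI-1640 with 10% dialyzed FBS, NEAA, pyruvate, HEPES, glutamine and antibiotic-antimycotic at 37 °C, 5% CO₂. CellTiter-Glo added, 10 min RT, then luminescence read. Tested in triplicate. Data normalized per plate: 8 µM doxorubicin as high control, DMSO as low control.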

[1] = target: T1, human mitochondrial MetRS (Homo sapiens, UniProt Q96GW9); assay: Aminoacylation assay, selectivity counterscreen; type: biochemical
T1 sequence (Q96GW9 30-593): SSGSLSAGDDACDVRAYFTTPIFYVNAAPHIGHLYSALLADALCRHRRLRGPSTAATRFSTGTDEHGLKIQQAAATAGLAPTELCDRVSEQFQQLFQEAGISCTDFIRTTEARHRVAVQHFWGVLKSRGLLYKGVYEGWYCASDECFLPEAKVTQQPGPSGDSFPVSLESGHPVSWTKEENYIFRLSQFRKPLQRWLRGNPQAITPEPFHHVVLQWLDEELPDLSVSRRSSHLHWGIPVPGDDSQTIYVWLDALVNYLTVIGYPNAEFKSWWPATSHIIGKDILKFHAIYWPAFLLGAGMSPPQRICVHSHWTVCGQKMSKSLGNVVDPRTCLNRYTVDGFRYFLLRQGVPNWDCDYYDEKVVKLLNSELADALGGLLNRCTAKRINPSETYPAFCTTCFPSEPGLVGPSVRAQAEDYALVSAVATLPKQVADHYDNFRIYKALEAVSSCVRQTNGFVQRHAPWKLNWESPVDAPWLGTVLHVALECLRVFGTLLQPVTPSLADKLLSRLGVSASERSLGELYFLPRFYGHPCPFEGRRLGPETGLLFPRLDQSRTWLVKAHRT

T. brucei MetRS [2] = target: T2, T. brucei MetRS (Trypanosoma brucei brucei, UniProt Q38C91); assay: Luminescence; type: biochemical
T2 sequence (Q38C91 1-773): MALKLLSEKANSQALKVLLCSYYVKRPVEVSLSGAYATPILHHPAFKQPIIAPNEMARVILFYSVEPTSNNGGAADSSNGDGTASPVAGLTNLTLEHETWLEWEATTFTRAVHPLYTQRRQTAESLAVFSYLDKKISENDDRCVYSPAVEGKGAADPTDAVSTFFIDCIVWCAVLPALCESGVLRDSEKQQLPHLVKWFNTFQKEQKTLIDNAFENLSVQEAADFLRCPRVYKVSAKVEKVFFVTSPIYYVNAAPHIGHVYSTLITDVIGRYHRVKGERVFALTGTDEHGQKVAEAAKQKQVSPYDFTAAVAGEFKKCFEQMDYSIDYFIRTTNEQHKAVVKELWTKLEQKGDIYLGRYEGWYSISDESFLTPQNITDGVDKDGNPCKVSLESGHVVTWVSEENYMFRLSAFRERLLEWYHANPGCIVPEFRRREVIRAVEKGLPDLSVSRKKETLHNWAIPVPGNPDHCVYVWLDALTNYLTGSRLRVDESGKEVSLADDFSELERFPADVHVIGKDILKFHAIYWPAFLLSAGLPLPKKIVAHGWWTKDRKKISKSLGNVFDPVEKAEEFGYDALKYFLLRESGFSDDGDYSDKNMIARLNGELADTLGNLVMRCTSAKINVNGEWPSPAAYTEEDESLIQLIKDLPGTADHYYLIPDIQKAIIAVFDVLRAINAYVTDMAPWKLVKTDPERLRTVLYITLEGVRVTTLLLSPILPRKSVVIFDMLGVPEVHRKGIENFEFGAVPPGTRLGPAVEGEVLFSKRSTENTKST

[3] = cited from earlier work
T. brucei MetRS [4] = target: T2, T. brucei MetRS; assay: Orthogonal fluorescence polarization AMP production assay; type: biochemical
In short: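 Concentration-response was run in triplicate as a 10-point serial dilution from 120 µM. AMP was detected by FP with a Transcreener AMP²/GMP² reagent (Cy5, excitation 620 nm, emission 688 nm), with FP = (S − P)/(P + S). Percent inhibition was normalized per plate between DMSO-only wells and wells with 1.5 µM reference inhibitor.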

T. brucei MetRS [5] = target: T2, T. brucei MetRS; settings: formerly shown; cited from earlier work
T. brucei MetRS [6] = target: T2, T. brucei MetRS; assay: Aminoacylation assay, incorporation of [3H]L-methionine into tRNA; type: biochemical
[7] = luminescence ATP depletion assay, 1536-well
[8] = fluorescence polarization assay

Question: For O=C(CCCSc1ccc(Cl)cc1)Nc1ccccc1O [CID 16312830], which “activity in the Jurkat cytotoxicity assay” value (Jurkat cells; dose response, highest dilution 83.3 M) is on record?
Answer: activity

Question: For CN(Cc1cc(Cl)cc(Cl)c1)[C@H]1C[C@H]2c3[nH]c4ccccc4c3CCN2C(=O)[C@H]1CO [CID 46902334], which “% inhibition” value ([1]; at 1, human mitochondrial MetRS) is on record?
Answer: 14.3%

Question: What about the “% inhibition” value ([1]; at 10, human mitochondrial MetRS) of the same compound?
Answer: 80.3%

Question: For COc1cccc(NC(=O)CSc2nnc3c(n2)[nH]c2ccc(C)cc23)c1 [CID 24793614], which IC50 (T. brucei MetRS [2]; [7]) is on record?
Answer: 44 nM

Question: Which bioavailability [3] does the source give for Oc1cc(NCCCNCc2cc(Cl)cc(Cl)c2)nc2ccccc12 [CID 18353708, 2-((3-((3,5-dichlorobenzyl)amino)propyl)amino)quinolin-4(1H)-one, reference compound] here?
Answer: poor bioavailability

Question: What about the IC50 (T. brucei MetRS [2]) of the same compound?
Answer: 24.2 ± 2.74 nM

Question: And the Hill slope (T. brucei MetRS [2]; luminescence ATP depletion assay, N=11)?
Answer: 4.41 ± 0.56

Question: And the IC50 (T. brucei MetRS [4])?
Answer: 30.3 ± 4.81 nM

Question: And the Hill slope (T. brucei MetRS [4]; fluorescence polarization assay, N=3)?
Answer: 4.34 ± 0.17

Question: And the “inhibition of T. brucei MetRS” value (T. brucei MetRS [5])?
Answer: sub-micromolar inhibition

Question: With O=C(Cn1cc(C(=O)C(=O)N2CCOCC2)c2ccccc21)Nc1cccc(C(F)(F)F)c1 [CID 2973195] as the compound, how does the IC50 (Jurkat cells; Jurkat cytotoxicity assay) read?
Answer: > 83000 nM

Question: And the pIC50 (Jurkat cells; Jurkat cytotoxicity assay)?
Answer: < 4.08

Question: What about the IC50 (T. brucei MetRS [2]; [7]) of the same compound?
Answer: 171 nM

Question: What about the pIC50 (T. brucei MetRS [2]; [7]) of the same compound?
Answer: 6.77

Question: And the IC50 (T. brucei MetRS [4]; [8])?
Answer: 292 nM

Question: What about the pIC50 (T. brucei MetRS [4]; [8]) of the same compound?
Answer: 6.53

Question: With O=C(CN1CCSC1=NCc1ccccc1)c1ccc(Cl)c(Cl)c1 [CID 4656759] as the compound, how does the “% inhibition” value (T. brucei MetRS [6]) read?
Answer: 28%

Question: Which “activity in fluorescence polarization assay” value (T. brucei MetRS [4]; dose response curve) does the source give for Cn1nc(C(F)(F)F)c(-c2cccc(C(F)(F)F)c2)c1NC(=O)Nc1ccc(F)cc1 [CID 2810697] here?
Answer: inactivity
